Assay outcomes from PubChem BioAssay.
GSK3beta inhib – blocks human GSK3beta kinase activity | activity score (negative = inhibition), % at 10 µM | GST-GSK3beta kinase, ADP-Glo luminescence, 60 min; stronger effect = lower value | 0.038% of 300,000 active | P49841;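 active means more than half of replicate wells score below -50%, meaning over 50% inhibition versus plate controls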;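 further: 0% = median DMSO wells and -100% = median GW8510 positive control wells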
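Assay system: GST-tagged human GSK3beta kinase, cell-free; Input: 1.6 ng GSK3beta; Medium: Tris/MgCl2 kinase buffer; Timing: 60 min enzyme reaction, room temperature; Signal: ADP-Glo luminescence quantifying ADP generated by kinase; Evaluation: score relative to plate controls; Benchmarks: DMSO neutral wells and GW8510 at 20 µM as positive.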
STK33 kinase inh – human STK33 kinase inhibition. Q9BYT3. purified STK33, MBP phosphorylation, ADP-Glo luminescence. inhibition, % at 10 µM. 0.073% of 320,000 active. AID 2661;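 active means inhibition at or above 25%, using the most active replicate where run in duplicate; inactive means inhibition below 25%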
Target sequence (Q9BYT3 whole entry, looked up): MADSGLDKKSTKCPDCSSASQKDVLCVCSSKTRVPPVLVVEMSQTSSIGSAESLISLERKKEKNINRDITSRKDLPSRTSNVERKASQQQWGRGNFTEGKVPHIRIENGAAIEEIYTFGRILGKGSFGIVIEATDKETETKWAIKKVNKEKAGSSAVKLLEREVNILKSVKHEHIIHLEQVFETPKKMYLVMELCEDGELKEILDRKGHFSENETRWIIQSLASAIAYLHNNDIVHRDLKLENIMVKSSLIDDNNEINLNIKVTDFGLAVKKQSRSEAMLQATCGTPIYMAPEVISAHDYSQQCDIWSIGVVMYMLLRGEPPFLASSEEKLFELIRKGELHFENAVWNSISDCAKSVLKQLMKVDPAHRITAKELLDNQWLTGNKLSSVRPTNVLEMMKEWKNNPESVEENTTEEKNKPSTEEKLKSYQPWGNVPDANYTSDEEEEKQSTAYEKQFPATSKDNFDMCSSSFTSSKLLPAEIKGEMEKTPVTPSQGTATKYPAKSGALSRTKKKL
GSK3 alpha inh – blocks human GSK-3 alpha kinase | inhibition, % at 10 µM | P49840 | 0.1% of 320,000 active | ADP-Glo luminescence, 60 min;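 active means more than half of replicates show inhibition above 20%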;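 further: GST-tagged GSK-3 alpha with peptide substrate and 25 µM ATP; 0% = DMSO neutral wells and 100% = GW8510 positive control wells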
Dyrk1A ADPGlo – blocks rat Dyrk1A kinase activity. Q63470. ADP-Glo luminescence, NFATc1 peptide. inhibition, % at 12.5 µM. 0.43% of 310,000 active; in the data active means inhibition above about 50%;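 further: plate controls were vehicle with enzyme for no effect and no enzyme for full effect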
CDK5 inh – inhibitors of human CDK5/p35 kinase. Recombinant CDK5/p35, ADP-Glo luminescence, 60 min. 0.01% of 330,000 active. inhibition, % at 10 µM. Q00535+Q15078;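 active means highest replicate inhibition of at least 50% and at least 75% of replicates reaching 50%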;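 further: plate controls were DMSO neutral control for no effect and GW8510 at 10 µM for full effect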
* hit, by the source's call; · = no result given. The full list was thinned out, with hits kept by preference.

SMILES	GSK3beta inhib	STK33 kinase inh	GSK3 alpha inh	Dyrk1A ADPGlo	CDK5 inh
Cc1ccc(N2CC(C(=O)Nc3ncc([N+](=O)[O-])s3)CC2=O)cc1 (stereo not drawn)	-22	0	51*	-2	1
O=C1NC2c3ccccc3C(=O)N2c2c1cnn2-c1ccccc1 (stereo not drawn)	0	28*	12	18	0
COc1ccc(CCCN2CCC(CN3CCNC(=O)C3=O)CC2)cc1OC	·	·	·	·	-1
CCOc1cc(C2C3=C(CC(C)(C)CC3=O)Nc3n[nH]c(C)c32)ccc1O (stereo not drawn)	-61*	-1	94*	-2	-3
Cn1nnnc1Sc1ncnc2scc(-c3ccc(-c4ccccc4)cc3)c12	·	-1	2	-1	0
C=CCN(CC(=O)NC1CCCC1)C(=O)C(=O)Nc1ccc2c(c1)OCCO2	-1	0	2	5	2
COc1cc(/C=N/Nc2ccc(C(F)(F)F)cn2)ccc1O	-37	28*	4	28	17
COc1ccc(NC(=O)CN(C)C2=NS(=O)(=O)c3ccccc32)cc1Cl	·	·	·	-1	0
COc1ccc(NC(=O)C2CCN(S(=O)(=O)c3ccc(Br)s3)CC2)cc1OC	-1	-2	-1	-3	0
CCCCCCCCCC[N+](C)(C)CC/C=C1/c2ccccc2Sc2ccc(Cl)cc21	-6	32*	5	-4	0
COc1ccc2nc(NC(=O)CSc3n[nH]c(N)n3)sc2c1	-38	15	58*	17	0
CC1(C)CC(=O)C=C(Nc2cc(-c3ccccc3)[nH]n2)C1	-54*	0	49	6	2
CCCOc1ccc(CN(CCC#N)C(=S)NC(=O)c2ccccc2)cc1	4	-1	-2	-2	-2
COc1ccc(S(=O)(=O)N2CCCC(C(=O)NCc3ccc4c(c3)OCO4)C2)cc1 (stereo not drawn)	-6	0	1	6	2
CCn1c(SCC(=O)NC2CCCC2)nnc1-c1ccncc1	1	-1	-2	10	-1
CC1C(C(=O)Nc2ccccc2)CCCC1(C)C(=O)O (stereo not drawn)	3	-1	-4	2	0
CCC/C=N/NC(=O)c1ccccc1O	-1	0	1	-3	-3
CN(C)/C=C/C(=O)c1ccc2noc(-c3cccc(F)c3)c2c1	4	35*	3	19	-4
COc1ccccc1C(=O)Nc1cc(Cl)ccc1O	2	0	0	4	1
N#Cc1ccccc1CSc1nnc(-c2ccncc2)o1	-52*	2	21	26	1
O=C1C(C=NCc2cccnc2)=C(O)c2ccccc21	-2	·	·	5	2
Nc1nc(NCCOCCO)nc(NC2CCCCC2)c1[N+](=O)[O-]	-7	3	52*	20	2
Cn1c2ccccc2c(=O)c2ccc(NCc3ccc4c(c3)OCO4)cc21	·	·	·	·	1
O=C(Nc1sccc1C(=O)N1CCOCC1)c1cccnc1	-31	-1	54*	4	2
COc1cccc(/C=C2/Sc3ccc(C(=O)NCCCN4CCCC4)cc3NC2=O)c1	-83*	11	84*	20	20
SMILES	GSK3beta inhib	STK33 kinase inh	GSK3 alpha inh	Dyrk1A ADPGlo	CDK5 inh
O=C(CSc1nnc(C2CCCCC2)n1Cc1ccccc1)NCc1ccco1	0	0	-1	-11	-3
OC1CCN(c2ncnc3nc[nH]c23)CC1	2	4	23	13	2
Cc1ccc(N=C2NC(=O)/C(=C\c3ccc(C)s3)S2)cc1	-1	-1	0	-2	-2
Cc1ccc(/C([O-])=C(/C(=S)Nc2ccc(SC(F)F)cc2)[n+]2ccccc2)cc1[N+](=O)[O-]	1	-2	-1	16	0
Cc1ccc2ncccc2c1	·	0	-4	·	1
COc1ccc(-c2nn(-c3ccccc3)cc2/C=N/O)cc1	-54*	0	46	41	4
N#Cc1c(-c2ccccc2Cl)c2c([nH]c1=O)-c1ccccc1OC2	-10	3	55*	2	0
O=C(CCl)Oc1ccc2occ(C(=O)c3cccs3)c2c1	-72*	3	70*	31	1
COc1cccc(/C=C2/Sc3ccc(C(=O)NCCN4CCCC4)cc3NC2=O)c1	-67*	1	1	18	11
O=C(O)c1cccc2c1-c1ccccc1/C2=N\Nc1ccccc1	1	-2	-1	7	-1
c1nc(N2CCCC2)c2[nH]cnc2n1	-1	31*	14	18	3
